From ChEMBL document CHEMBL3997768, “The synthesis and antistaphylococcal activity of dehydroabietic acid derivatives: modifications at C12 and C7” (2017)
≈ marks a conversion by molar mass, not a printed value. Calls of active or inactive are those of the source. How the calls were made is not given here.

Key:
Type in all cases: functional
Staphylococcus aureus [1] = test: Antibacterial activity against Staphylococcus aureus Newman after 18 hrs by two fold serial dilution method
Summary of the method: (§1)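 Strains were grown overnight at 37 °C in TSB without antibiotic, diluted 1000-fold, and grown 2–3 h to A600 0.6. They were then diluted 1:400 in fresh TSB. Compounds in DMSO were two-fold serially diluted to a final 0.39–50 and mixed with an equal volume of bacteria. A600 was read after 18 h. MIC is the lowest concentration inhibiting growth. Triplicate; vancomycin and tetracycline were positive controls.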

Escherichia coli = test: Antibacterial activity against Escherichia coli AB1157 at 50 ug/ml after 18 hrs by two fold serial dilution method; summary of the method: as §1
Staphylococcus aureus [2] = test: Antibacterial activity against aminoglycosides/tetracycline-resistant Staphylococcus aureus NRS-1 after 18 hrs by two fold serial dilution method; conditions: NRS-1, 18 h
Summary of the method: (§2)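 Strains grown overnight at 37 °C in TSB without antibiotic. Cultures were diluted 1000-fold, grown at 37 °C for 2–3 h to A600 0.6, then diluted 1:400 in fresh TSB. Equal volumes of bacteria and two-fold serial DMSO dilutions (final 0.39–50) were mixed. A600 was read after 18 h. MIC was the lowest concentration inhibiting growth. Run in triplicate, with vancomycin and tetracycline controls.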

Staphylococcus aureus [3] = test: Antibacterial activity against erythromycin-resistant Staphylococcus aureus NRS-70 after 18 hrs by two fold serial dilution method; conditions: NRS-70, 18 h; summary of the method: as §2
Staphylococcus aureus [4] = test: Antibacterial activity against oxacillin/tetracycline-resistant Staphylococcus aureus NRS-100 after 18 hrs by two fold serial dilution method; conditions: NRS-100, 18 h; summary of the method: as §2
Staphylococcus aureus [5] = test: Antibacterial activity against gentamicin-resistant Staphylococcus aureus NRS-108 after 18 hrs by two fold serial dilution method; conditions: NRS-108, 18 h; summary of the method: as §2
Staphylococcus aureus [6] = test: Antibacterial activity against linezolid-resistant Staphylococcus aureus NRS-271 containing phage type E-MRSA after 18 hrs by two fold serial dilution method; conditions: NRS-271, 18 h; summary of the method: as §2

For `CC(C)c1cc2c(cc1Br)[C@@]1(C)CCC[C@@](C)(C(=O)O)[C@@H]1C/C2=N\OCCCNC(=O)c1ccccc1C(F)(F)F`, which MIC (Staphylococcus aureus [1]) is on record?
Its MIC is 7.84 to 9.8 µM (≈ 5 to 6.25 µg/mL).

And the Activity (Escherichia coli)?
The Activity was “inactive”.

`CC(C)c1cc2c(cc1Br)[C@@]1(C)CCC[C@@](C)(C(=O)O)[C@@H]1C/C2=N\OCCNC(=O)C1CC1` was tested. Which MIC (Staphylococcus aureus [1]) did it give?
Its MIC is 57.8 to 77 µM (≈ 30 to 40 µg/mL).

And the Activity (Escherichia coli)?
The Activity was “inactive”.

How did the MIC (Staphylococcus aureus [1]) turn out when `CC(C)c1cc2c(cc1Br)[C@@]1(C)CCC[C@@](C)(C(=O)O)[C@@H]1C/C2=N\OCCCN` was run?
The MIC was greater than 107 µM.

What about the Activity (Escherichia coli) of the same molecule?
The Activity was “inactive”.

How did the MIC (Staphylococcus aureus [1]) turn out when `CC(C)c1cc2c(cc1Br)[C@@]1(C)CCC[C@@](C)(C(=O)O)[C@@H]1C/C2=N\OCCCNC(=O)c1cc(Br)cs1` was run?
The MIC was 1.91 to 3.82 µM (≈ 1.25 to 2.5 µg/mL).

What about the MIC (Staphylococcus aureus [2]) of the same molecule?
Its MIC is 4.78 to 9.55 µM (≈ 3.13 to 6.25 µg/mL).

And the MIC (Staphylococcus aureus [3])?
Its MIC is 1.91 to 2.38 µM (≈ 1.25 to 1.56 µg/mL).

What about the MIC (Staphylococcus aureus [4]) of the same molecule?
The MIC was 4.78 µM (≈ 3.13 µg/mL).

And the MIC (Staphylococcus aureus [5])?
Its MIC is 2.38 to 3.82 µM (≈ 1.56 to 2.5 µg/mL).

And the MIC (Staphylococcus aureus [6])?
Its MIC is 2.38 to 3.82 µM (≈ 1.56 to 2.5 µg/mL).

And the Activity (Escherichia coli)?
The Activity was “inactive”.

What does the source list for `CC(C)c1cc2c(cc1Br)[C@@]1(C)CCC[C@@](C)(C(=O)O)[C@@H]1C/C2=N\OCCCNC(=O)c1ccc(C(F)(F)F)cc1`?
MIC (Staphylococcus aureus [1]): 1.96 to 3.92 µM (≈ 1.25 to 2.5 µg/mL); MIC (Staphylococcus aureus [2]): 9.8 to 19.6 µM (≈ 6.25 to 12.5 µg/mL); MIC (Staphylococcus aureus [3]): 1.96 to 2.45 µM (≈ 1.25 to 1.56 µg/mL); MIC (Staphylococcus aureus [4]): 4.91 µM (≈ 3.13 µg/mL); MIC (Staphylococcus aureus [5]): 2.45 to 3.92 µM (≈ 1.56 to 2.5 µg/mL); MIC (Staphylococcus aureus [6]): 2.45 to 3.92 µM (≈ 1.56 to 2.5 µg/mL); Activity (Escherichia coli): inactive

`CC(C)c1cc2c(cc1Br)[C@@]1(C)CCC[C@@](C)(C(=O)O)[C@@H]1C/C2=N\OCCNC(=O)Cc1ccccc1` was tested. Which MIC (Staphylococcus aureus [1]) did it give?
The MIC was 17.6 µM (≈ 10 µg/mL).

And the Activity (Escherichia coli)?
The Activity was “inactive”.

Which results are given for `CC(C)C(=O)NCCO/N=C1\C[C@H]2[C@](C)(C(=O)O)CCC[C@]2(C)c2cc(Br)c(C(C)C)cc21`?
MIC (Staphylococcus aureus [1]): 76.7 to 95.9 µM (≈ 40 to 50 µg/mL); Activity (Escherichia coli): inactive

How did the MIC (Staphylococcus aureus [1]) turn out when `CC(C)c1cc2c(cc1Br)[C@@]1(C)CCC[C@@](C)(C(=O)O)[C@@H]1C/C2=N\OCCNC(=O)c1c(F)c(F)c(F)c(F)c1F` was run?
The MIC was 5.81 to 7.75 µM (≈ 3.75 to 5 µg/mL).

And the Activity (Escherichia coli)?
The Activity was “inactive”.

Which results are given for `CC(C)c1cc2c(cc1Br)[C@@]1(C)CCC[C@@](C)(C(=O)O)[C@@H]1C/C2=N\OCCCNC(=O)c1ccc[nH]1`?
MIC (Staphylococcus aureus [1]): 4.48 µM (≈ 2.5 µg/mL); MIC (Staphylococcus aureus [2]): 5.6 µM (≈ 3.13 µg/mL); MIC (Staphylococcus aureus [3]): 2.79 to 4.48 µM (≈ 1.56 to 2.5 µg/mL); MIC (Staphylococcus aureus [4]): 2.79 to 4.48 µM (≈ 1.56 to 2.5 µg/mL); MIC (Staphylococcus aureus [5]): 2.79 to 4.48 µM (≈ 1.56 to 2.5 µg/mL); MIC (Staphylococcus aureus [6]): 2.79 to 4.48 µM (≈ 1.56 to 2.5 µg/mL); Activity (Escherichia coli): inactive

Which MIC (Staphylococcus aureus [1]) does the source give for `CC(C)c1cc2c(cc1Br)[C@@]1(C)CCC[C@@](C)(C(=O)O)[C@@H]1C/C2=N\OCCNC(=O)c1ccccc1F` here?
The MIC was 13.1 to 17.4 µM (≈ 7.5 to 10 µg/mL).

And the Activity (Escherichia coli)?
Its Activity is “inactive”.

For `CC(C)c1cc2c(cc1Br)[C@@]1(C)CCC[C@@](C)(C(=O)O)[C@@H]1C/C2=N\OCCNC(=O)c1ccc(C(F)(F)F)cc1`, which MIC (Staphylococcus aureus [1]) is on record?
The MIC was 5.02 to 8.02 µM (≈ 3.13 to 5 µg/mL).

And the Activity (Escherichia coli)?
Its Activity is “inactive”.

With `CCc1ccc(C(=O)NCCO/N=C2\C[C@H]3[C@](C)(C(=O)O)CCC[C@]3(C)c3cc(Br)c(C(C)C)cc32)cc1` as the molecule, how does the MIC (Staphylococcus aureus [1]) read?
Its MIC is 4.28 to 6.42 µM (≈ 2.5 to 3.75 µg/mL).

What about the Activity (Escherichia coli) of the same molecule?
The Activity was “inactive”.

What does the source list for `COc1ccc(C(=O)NCCCO/N=C2\C[C@H]3[C@](C)(C(=O)O)CCC[C@]3(C)c3cc(Br)c(C(C)C)cc32)cc1`?
MIC (Staphylococcus aureus [1]): 12.5 to 16.7 µM (≈ 7.5 to 10 µg/mL); Activity (Escherichia coli): inactive

With `CC(C)c1cc2c(cc1Br)[C@@]1(C)CCC[C@@](C)(C(=O)O)[C@@H]1C/C2=N\OCCCNC(=O)Cc1ccccc1C(F)(F)F` as the molecule, how does the MIC (Staphylococcus aureus [1]) read?
Its MIC is 7.67 µM (≈ 5 µg/mL).

What about the Activity (Escherichia coli) of the same molecule?
Its Activity is “inactive”.

Which MIC (Staphylococcus aureus [1]) does the source give for `CC(C)c1cc2c(cc1Br)[C@@]1(C)CCC[C@@](C)(C(=O)O)[C@@H]1C/C2=N\OCCNC(=O)c1ccsc1` here?
Its MIC is greater than 89 µM.

What about the Activity (Escherichia coli) of the same molecule?
Its Activity is “inactive”.

For `Cc1ccc(C(=O)NCCO/N=C2\C[C@H]3[C@](C)(C(=O)O)CCC[C@]3(C)c3cc(Br)c(C(C)C)cc32)s1`, which MIC (Staphylococcus aureus [1]) is on record?
Its MIC is 13 to 17.4 µM (≈ 7.5 to 10 µg/mL).

And the Activity (Escherichia coli)?
Its Activity is “inactive”.

For `CC(C)c1cc2c(cc1Br)[C@@]1(C)CCC[C@@](C)(C(=O)O)[C@@H]1C/C2=N\OCCNC(=O)c1ccccn1`, which MIC (Staphylococcus aureus [1]) is on record?
Its MIC is 26.9 to 35.9 µM (≈ 15 to 20 µg/mL).

What about the Activity (Escherichia coli) of the same molecule?
Its Activity is “inactive”.

What does the source list for `CC(C)c1cc2c(cc1Br)[C@@]1(C)CCC[C@@](C)(C(=O)O)[C@@H]1C/C2=N\OCCCNC(=O)c1cc2ccccc2[nH]1`?
MIC (Staphylococcus aureus [1]): > 41.1 µM; Activity (Escherichia coli): inactive

What does the source list for `CC(C)c1cc2c(cc1Br)[C@@]1(C)CCC[C@@](C)(C(=O)O)[C@@H]1C/C2=N\OCCNC(=O)c1ccccc1C(F)(F)F`?
MIC (Staphylococcus aureus [1]): 10 to 20.1 µM (≈ 6.25 to 12.5 µg/mL); Activity (Escherichia coli): inactive

`Cc1ccc(C(=O)NCCCO/N=C2\C[C@H]3[C@](C)(C(=O)O)CCC[C@]3(C)c3cc(Br)c(C(C)C)cc32)s1` was tested. Which MIC (Staphylococcus aureus [1]) did it give?
The MIC was 6.36 to 8.48 µM (≈ 3.75 to 5 µg/mL).

What about the Activity (Escherichia coli) of the same molecule?
Its Activity is “inactive”.

How did the MIC (Staphylococcus aureus [1]) turn out when `COc1ccc(C(=O)NCCO/N=C2\C[C@H]3[C@](C)(C(=O)O)CCC[C@]3(C)c3cc(Br)c(C(C)C)cc32)cc1` was run?
The MIC was 25.6 to 34.2 µM (≈ 15 to 20 µg/mL).

And the Activity (Escherichia coli)?
The Activity was “inactive”.

How did the MIC (Staphylococcus aureus [1]) turn out when `CC(C)c1cc2c(cc1Br)[C@@]1(C)CCC[C@@](C)(C(=O)O)[C@@H]1C/C2=N\OCCNC(=O)c1cc(Br)cs1` was run?
The MIC was 5.86 to 7.81 µM (≈ 3.75 to 5 µg/mL).

And the Activity (Escherichia coli)?
Its Activity is “inactive”.
